From ChEMBL document CHEMBL4651341, “The discovery of a novel series of compounds with single-dose efficacy against juvenile and adult Schistosoma species” (PLoS Negl Trop Dis, 2021)

Tested on: Schistosoma mansoni
Assay: Concentration required to kill 50% of 21 day old worms 5 days after drug treatment.
Assay type: functional, organism-based
Details: Puerto Rican, 120 h
Summary of the method: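 Juvenile S. mansoni (Puerto Rican strain) were perfused from CD1 mice 3 weeks post-infection and washed. They were cultured 6–8 per well in 200 µL DMEM with 2 mM glutamine, penicillin/streptomycin and 10% FCS at 37 °C, 5% CO2. Viability of individual worms was scored on day 5 after dosing (120 h).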

`Oc1ccc(-c2cnc3cnc(-c4cnn(CC5CC5)c4)cn23)cc1` was tested, and the EC50 was > 25 µM.
`COc1cccc(-c2cn3c(-c4ccc(OC)c(F)c4)cnc3cn2)c1` was tested, and the EC50 was 24.2 µM.
`COc1ccc(-c2nnc3ccc(-c4cccc(OC(C)C)c4)cn23)cc1` was tested, and the EC50 was > 25 µM.
`Cn1nccc1-c1cn2c(-c3ccc(O)cc3)cnc2cn1` was tested, and the EC50 was > 25 µM.
With `CC(C)Oc1cccc(-c2cn3c(-c4cncnc4)cnc3cn2)c1` the EC50 was > 25 µM.
Work on `CC(C)Oc1cccc(-c2cn3c(-c4ccc(N)cc4)cnc3cn2)c1` yielded an EC50 of 21.3 µM.
For `COc1ccc(-c2nnc3ccc(-c4cccc(CN)c4)cn23)cc1OC`, the EC50 was > 25 µM.
With `Oc1ccc(-c2cnc3cnc(-c4cccc(-c5ccn[nH]5)c4)cn23)cc1` the EC50 was > 25 µM.
In the case of `COc1cc(-c2ccc3nnc(-c4ccc(OC)c(OC)c4)n3c2)ccn1`, the EC50 is reported as > 25 µM.
`CC(C)Oc1cccc(-c2ccc3nnc(-c4ccc([S@+](C)[O-])cc4)n3c2)c1` was tested, and the EC50 was > 25 µM.
In the case of `COc1ccc(-c2cnc3cnc(-c4cccc(F)c4)cn23)cc1`, the EC50 is reported as > 25 µM.
With `Cn1ccc(-c2cn3c(-c4ccc(O)cc4)cnc3cn2)n1` the EC50 was > 25 µM.
`Cn1ncc2c(-c3cn4c(-c5ccc(O)cc5)cnc4cn3)cccc21` was tested, and the EC50 was 19 µM.
With `Cc1ccc(-c2cnc3cnc(-c4cccc(OC(C)C)c4)cn23)cn1` the EC50 was > 25 µM.
In the case of `COc1cccc(-c2nnc3ccc(-c4cccc(OC(C)C)c4)cn23)c1`, the EC50 is reported as > 25 µM.
For `COc1ncc(-c2ccc3nnc(-c4ccc(OC)c(OC)c4)n3c2)cn1`, the EC50 was > 25 µM.
For `COc1ccc(-c2nnc3ccc(-c4cccc(N)c4)cn23)cc1OC`, the EC50 was > 25 µM.
Work on `CCOc1cccc(-c2cn3c(-c4ccc(O)cc4)cnc3cn2)c1F` yielded an EC50 of 15.6 µM.
With `COc1ccc(-c2nnc3ccc(-c4ccc5c(cnn5C)c4)cn23)cc1OC` the EC50 was > 25 µM.
With `COc1cccc(-c2nnc3ccc(-c4cccc(C(C)C)c4)cn23)n1` the EC50 was 12.4 µM.
For `COc1ccc(-c2nnc3ccc(-c4ccc5[nH]ncc5c4)cn23)cc1OC`, the EC50 was > 25 µM.
For `CC(C)c1cccc(-c2ccc3nnc(-c4cn[nH]c4)n3c2)c1`, the EC50 was > 25 µM.
`COc1ccc(-c2cnc3cnc(-c4ccnc(C(F)(F)F)c4)cn23)cc1` was tested, and the EC50 was > 25 µM.
For `Cn1nc(C(F)(F)F)cc1-c1cn2c(-c3ccc(O)cc3)cnc2cn1`, the EC50 was > 25 µM.
In the case of `CC(C)c1cccc(-c2ccc3nnc(-c4ccc(S(N)(=O)=O)cc4)n3c2)c1`, the EC50 is reported as > 25 µM.
In the case of `COc1ccc(-c2nnc3ccc(-c4cccc(CO)c4)cn23)cc1OC`, the EC50 is reported as > 25 µM.
For `CCCOc1cc(-c2cn3c(-c4ccc(O)cc4)cnc3cn2)ccc1OC`, the EC50 was 25 µM.
Compound `COc1cccc(-c2cnc3cnc(-c4cccc(OC(C)C)c4)cn23)c1` has an EC50 of 24.8 µM.
`CNC(=O)c1cccc(-c2cn3c(-c4ccc(OC)cc4)cnc3cn2)c1` was tested, and the EC50 was > 25 µM.
For `CN(C)C(=O)c1ccc(-c2cn3c(-c4ccc(O)cc4)cnc3cn2)cc1`, the EC50 was > 25 µM.
Compound `Oc1ccc(-c2cnc3cnc(-c4ccc5cn[nH]c5c4)cn23)cc1` has an EC50 of 25 µM.
`COc1ccc(-c2nnc3ccc(-c4cccc(C(C)C)c4)cn23)c(OC)c1` gave an EC50 of 23.7 µM.
With `Oc1ccc(-c2cnc3cnc(-c4cnn(Cc5ccccc5)c4)cn23)cc1` the EC50 was > 25 µM.
`Oc1ccc(-c2cnc3cnc(-c4cnn(C5CCCC5)c4)cn23)cc1` was tested, and the EC50 was > 25 µM.
With `COc1ccc(-c2nnc3ccc(-c4ccc5c(c4)CCO5)cn23)cc1OC` the EC50 was > 25 µM.
`COc1cc(-c2nnc3ccc(-c4cccc(OC(C)C)c4)cn23)ccn1` was tested, and the EC50 was > 25 µM.
In the case of `COc1cc(-c2cnc3cnc(-c4cccc(OC(C)C)c4)cn23)ccn1`, the EC50 is reported as > 25 µM.
For `CC(C)c1cccc(-c2cn3c(-c4ccc(OC(F)(F)F)cc4)cnc3cn2)c1`, the EC50 was > 25 µM.
For `Oc1ccc(-c2cnc3cnc(-c4cccc(C(F)(F)F)c4)cn23)c(Cl)c1`, the EC50 was 4.26 µM.
In the case of `OCCn1cc(-c2cn3c(-c4ccc(O)cc4)cnc3cn2)cn1`, the EC50 is reported as > 25 µM.
In the case of `Cc1cnc2cnc(-c3cccc(OC(C)C)c3)cn12`, the EC50 is reported as > 25 µM.
`COc1ccc(-c2cnc3cnc(-c4cccc(C#N)c4)cn23)cc1` was tested, and the EC50 was > 25 µM.
In the case of `Cc1n[nH]c(C)c1-c1cn2c(-c3ccc(O)cc3)cnc2cn1`, the EC50 is reported as > 25 µM.
In the case of `COc1ccc(-c2nnc3ccc(-c4cccnc4OC)cn23)cc1OC`, the EC50 is reported as > 25 µM.
For `CC(C)c1cccc(-c2ccc3nnc(-c4cnn(C)c4)n3c2)c1`, the EC50 was > 25 µM.
For `COc1ccc(-c2nnc3ccc(-c4cccc(S(=O)(=O)N5CCOCC5)c4)cn23)cc1OC`, the EC50 was > 25 µM.
`COc1ccc(-c2nnc3ccc(-c4cnn(CCN5CCOCC5)c4)cn23)cc1OC` was tested, and the EC50 was > 25 µM.
With `CC(C)c1cccc(-c2ccc3nnc(-c4ccc(CN)cc4)n3c2)c1` the EC50 was > 25 µM.
In the case of `CC(C)c1cccc(-c2ccc3nnc(-c4ccc5cn[nH]c5c4)n3c2)c1`, the EC50 is reported as > 25 µM.
`Cn1ncc2cc(-c3cn4c(-c5ccc(O)cc5)cnc4cn3)ccc21` was tested, and the EC50 was 21.4 µM.
In the case of `CC(C)Oc1cccc(-c2cn3c(-c4cnn(C)c4)cnc3cn2)c1`, the EC50 is reported as > 25 µM.
Work on `CC(C)Oc1cccc(-c2cn3c(-c4ccc(CN)cc4)cnc3cn2)c1` yielded an EC50 of 24.2 µM.
With `COc1ccc(-c2nnc3ccc(-c4cn[nH]c4)cn23)cc1OC` the EC50 was > 25 µM.
`Oc1ccc(-c2cnc3cnc(-c4cnc(-c5ccccc5)o4)cn23)cc1` was tested, and the EC50 was > 25 µM.
For `Cn1cc(-c2cn3c(-c4ccc(O)cc4)cnc3cn2)ccc1=O`, the EC50 was > 25 µM.
With `COCc1cccc(-c2nnc3ccc(-c4cccc(OC(C)C)c4)cn23)c1` the EC50 was > 25 µM.
For `COc1ccc(-c2nnc3ccc(-c4ccc(N5CCN(C)CC5)nc4)cn23)cc1OC`, the EC50 was > 25 µM.
`COc1ccc(-c2cnc3cnc(-c4ccc(OC)nc4)cn23)cc1` was tested, and the EC50 was > 25 µM.
For `COc1ccc(-c2cnc3cnc(-c4cccc(CN)c4)cn23)cc1`, the EC50 was > 25 µM.
For `CC(C)c1cccc(-c2ccc3nnc(-c4ccc(O)cc4)n3c2)c1`, the EC50 was > 25 µM.
For `COc1ccc(-c2nnc3ccc(-c4cccc(OC(C)C)c4)cn23)c(OC)c1`, the EC50 was > 25 µM.
In the case of `CN(C)S(=O)(=O)c1cccc(-c2cn3c(-c4ccc(O)cc4)cnc3cn2)c1`, the EC50 is reported as > 25 µM.
With `COc1ccc(-c2cnc3cnc(-c4ccc(C(C)C)cc4)cn23)cc1` the EC50 was > 25 µM.
For `CC(C)Oc1cccc(-c2cn3c(-c4ccc(F)cc4)cnc3cn2)c1`, the EC50 was > 25 µM.
For `COc1ccc(-c2nnc3ccc(-c4ccc(O)nc4)cn23)cc1OC`, the EC50 was > 25 µM.
`Oc1ccc(-c2cnc3cnc(-c4ccc5[nH]ncc5c4)cn23)cc1` was tested, and the EC50 was > 25 µM.
For `CC(C)Oc1cccc(-c2cn3c(-c4ccnn4C)cnc3cn2)c1`, the EC50 was > 25 µM.
For `COc1ccc(-c2nnc3ccc(-c4cccc(C#N)c4)cn23)cc1OC`, the EC50 was > 25 µM.
For `COc1cccc(-c2cn3c(-c4ccc(O)cc4)cnc3cn2)n1`, the EC50 was > 25 µM.
For `COc1ccc(-c2nnc3ccc(-c4ccc(F)cc4)cn23)cc1OC`, the EC50 was > 25 µM.
For `COc1ccc(-c2cnc3cnc(-c4ccccn4)cn23)cc1`, the EC50 was > 25 µM.
`CC(=O)c1cccc(-c2cn3c(-c4ccc(O)cc4)cnc3cn2)c1F` was tested, and the EC50 was > 25 µM.
Compound `COc1ccc(C(C)C)cc1-c1cn2c(-c3ccc(O)cc3)cnc2cn1` has an EC50 of 6.06 µM.
For `COc1ccc(-c2cnc3cnc(-c4cccc(CO)c4)cn23)cc1`, the EC50 was > 25 µM.
With `CC(C)Cn1cc(-c2cn3c(-c4ccc(O)cc4)cnc3cn2)cn1` the EC50 was > 25 µM.
`CS(=O)(=O)Nc1cccc(-c2cn3c(-c4ccc(O)cc4)cnc3cn2)c1` was tested, and the EC50 was > 25 µM.
In the case of `CC(C)Oc1cccc(-c2cn3c(-c4ccc5cn[nH]c5c4)cnc3cn2)c1`, the EC50 is reported as > 25 µM.
In the case of `CCOc1cccc(-c2ccc3nnc(-c4ccc(OC)c(OC)c4)n3c2)c1`, the EC50 is reported as > 25 µM.
Work on `CC(C)c1cccc(-c2ccc3nnc(-c4ccccn4)n3c2)c1` yielded an EC50 of 14 µM.
For `CC(C)Oc1cccc(-c2ccc3nnc(-c4ccc5c(c4)CCO5)n3c2)c1`, the EC50 was > 25 µM.
With `CC(=O)Nc1cccc(-c2cn3c(-c4ccc(O)cc4)cnc3cn2)c1` the EC50 was > 25 µM.
`CN(C)C(=O)c1cccc(-c2cn3c(-c4ccc(O)cc4)cnc3cn2)c1` was tested, and the EC50 was > 25 µM.
`COc1ccc(-c2cnc3cnc(-c4cccc(OC(C)C)c4)cn23)cn1` gave an EC50 of 24.2 µM.
For `Cc1ccc(-c2nnc3ccc(-c4cccc(OC(C)C)c4)cn23)cn1`, the EC50 was > 25 µM.
`Oc1ccc(-c2cnc3cnc(-c4cccc(C(F)(F)F)c4F)cn23)cc1` was tested, and the EC50 was > 25 µM.
In the case of `Cn1cccc(-c2cn3c(-c4ccc(O)cc4)cnc3cn2)c1=O`, the EC50 is reported as > 25 µM.
`COc1cccc(OC)c1-c1nnc2ccc(-c3cccc(OC(C)C)c3)cn12` was tested, and the EC50 was > 25 µM.
With `COc1ccc(-c2cnc3cnc(-c4ccc5c(c4)OCCO5)cn23)cc1` the EC50 was > 25 µM.
`CC(C)c1cccc(-c2ccc3nnc(-c4ccnc(C(F)(F)F)c4)n3c2)c1` was tested, and the EC50 was > 25 µM.
With `CC(C)Oc1cccc(-c2ccc3nnc(-c4ccnc(C(F)(F)F)c4)n3c2)c1` the EC50 was > 25 µM.
For `COc1ccc(-c2nnc3ccc(-c4cccc(F)c4)cn23)cc1OC`, the EC50 was > 25 µM.
For `Cn1ncc2cccc(-c3cn4c(-c5ccc(O)cc5)cnc4cn3)c21`, the EC50 was > 25 µM.
In the case of `COc1cccc(-c2ccc3nnc(-c4ccc(OC)c(OC)c4)n3c2)c1`, the EC50 is reported as > 25 µM.
`OCCc1cccc(-c2cn3c(-c4ccc(O)cc4)cnc3cn2)c1` was tested, and the EC50 was > 25 µM.
`CC(C)c1ccccc1-c1cn2c(-c3ccc(O)cc3)cnc2cn1` gave an EC50 of 16.6 µM.
`COc1ccc(-c2ccc3nnc(-c4ccc(OC)c(OC)c4)n3c2)cn1` was tested, and the EC50 was > 25 µM.
`COc1ccc(-c2cnc3cnc(-c4ccnc(OC)c4)cn23)cc1` was tested, and the EC50 was > 25 µM.
In the case of `CC(C)Oc1cccc(-c2cn3c(-c4cccc(C#N)c4)cnc3cn2)c1`, the EC50 is reported as > 25 µM.
With `CC(C)c1cccc(-c2ccc3nnc(-c4ccncc4)n3c2)c1` the EC50 was > 25 µM.
In the case of `CC(C)c1cccc(-c2ccc3nnc(-c4ccc(N)cc4)n3c2)c1`, the EC50 is reported as > 25 µM.
With `NC(=O)c1cccc(-c2cn3c(-c4ccc(O)cc4)cnc3cn2)c1` the EC50 was > 25 µM.
With `COc1ccc(-c2nnc3ccc(-c4c(OC)cccc4OC)cn23)cc1OC` the EC50 was > 25 µM.
`COc1cc(-c2cn3c(-c4ccc(O)cc4)cnc3cn2)ccn1` was tested, and the EC50 was > 25 µM.
`COc1ccc(-c2nnc3ccc(-c4ccc(C)nc4)cn23)cc1OC` was tested, and the EC50 was > 25 µM.
In the case of `COc1cccc(-c2nnc3ccc(-c4cccc(OC(C)C)c4)cn23)n1`, the EC50 is reported as 12.7 µM.
In the case of `CC(C)Oc1cccc(-c2ccc3nnc(-c4cccc(C#N)c4)n3c2)c1`, the EC50 is reported as > 25 µM.
`COc1ncc(-c2nnc3ccc(-c4cccc(C(C)C)c4)cn23)cn1` was tested, and the EC50 was > 25 µM.
In the case of `CC(C)c1cccc(-c2ccc3nnc(-c4cccnc4)n3c2)c1`, the EC50 is reported as > 25 µM.
`COc1ccc(-c2nnc3ccc(-c4ccc(O)cc4)cn23)cc1OC` was tested, and the EC50 was > 25 µM.
`Cn1cc(-c2cn3c(-c4ccc(O)cc4)cnc3cn2)cn1` was tested, and the EC50 was > 25 µM.
